This note sets out measurements from ChEMBL document CHEMBL4619801, “Discovery of Phthalazinone Derivatives as Novel Hepatitis B Virus Capsid Inhibitors” (J Med Chem, 2020).

In general, Tmax refers to the time at which the peak concentration occurs. Broadly, the bioavailability is dose-corrected exposure relative to a reference, in per cent. A high value points to much systemic uptake.

Data set [1] in a line: Tmax in Sprague-Dawley rat at 20 mg/kg, po dosed as single administration. It counts as ADME, organism-based. To be noted: in vivo.
The nature of data set [2]: Oral bioavailability in Sprague-Dawley rat at 20 mg/kg dosed as single administration. It counts as ADME, organism-based. As to conditions: in vivo.
Data set [3] can be described thus: Drug metabolism in human liver microsomes assessed as compound level by measuring LC-MS area at 3 uM in presence of NADPH incubated for 60 mins by UPLC-UV/QTOF MS analysis. It counts as ADME, Microsome. As to conditions: 1 h. Summed up: (§1)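 Each incubation held liver microsomes (human, monkey, dog, rat or mouse) at 0.5 mg/mL with 3.0 μM compound in 100 mM potassium phosphate, pH 7.4. After 3 min prewarming at 37 °C, the reaction was started with 1 mM NADPH. It was stopped at 60 min with ice-cold acetonitrile. Parent remaining and metabolites were judged from relative UV area.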

The nature of data set [4]: Drug metabolism in rat liver microsomes assessed as compound level by measuring LC-MS area of metabolite-M1 at 3 uM in presence of NADPH incubated for 60 mins by UPLC-UV/QTOF MS analysis. Format: ADME, Microsome. As to conditions: 1 h. The gist of the method:
as §1

Data set [5] is described as follows: Drug metabolism in mouse liver microsomes assessed as compound level by measuring LC-MS area at 3 uM in presence of NADPH incubated for 60 mins by UPLC-UV/QTOF MS analysis. As to conditions: 1 h. Format: ADME, Microsome. The gist of the method: as §1
Background: Liver microsomes are a subcellular fraction often used to study metabolism.

Data set [6] is described as follows: Drug metabolism in mouse liver microsomes assessed as compound level by measuring LC-MS area of metabolite-M2 at 3 uM in presence of NADPH incubated for 60 mins by UPLC-UV/QTOF MS analysis. As to conditions: 1 h. Format: ADME, Microsome. Summed up:
as §1

Data set [7] is described as follows: Drug metabolism in human liver microsomes assessed as compound level by measuring UV-area at 3 uM in presence of NADPH incubated for 60 mins by UPLC-UV/QTOF MS analysis. It counts as ADME, Microsome. To be noted: 1 h. Summed up:
as §1

The nature of data set [8]: Drug metabolism in dog liver microsomes assessed as compound level by measuring UV-area at 3 uM in presence of NADPH incubated for 60 mins by UPLC-UV/QTOF MS analysis. Format: ADME, Canis lupus familiaris, Microsome. To be noted: 1 h. The gist of the method: as §1
The nature of data set [9]: Drug metabolism in mouse liver microsomes assessed as compound level by measuring UV-area of metabolite-M2 at 3 uM in presence of NADPH incubated for 60 mins by UPLC-UV/QTOF MS analysis. Format: ADME, Microsome. As to conditions: 1 h. Summed up:
as §1

The nature of data set [10]: Drug metabolism in dog liver microsomes at 3 uM in presence of NADPH incubated for 60 mins by UPLC-UV/QTOF MS analysis relative to control. As to conditions: read-out: Drug metabolism. It counts as ADME, Canis lupus familiaris, Microsome. The gist of the method:
as §1

Data set [11] is described as follows: Drug metabolism in rat liver microsomes at 3 uM in presence of NADPH incubated for 60 mins by UPLC-UV/QTOF MS analysis relative to control. It counts as ADME, Microsome. To be noted: read-out: Drug metabolism. The gist of the method: as §1

On to `Cc1cc(-c2ccc(F)nc2F)nn(Cc2ccc(Cl)cc2)c1=O`, for which, in [1], the Tmax was 15 min. The bioavailability in data set [2] was determined as 25.3%. Moreover, the Activity in data set [3] was determined as 13.5 ×10³ No_unit; in [4], 3.05 ×10³ No_unit; in [5], 1 ×10³ No_unit; in data set [6], 0.79 ×10³ No_unit; in data set [7], 82 ×10³ No_unit; in data set [8], 26.3 ×10³ No_unit. Moreover, the Activity in data set [9] is listed as 15.4 ×10³ No_unit. Besides, the metabolised at 1 h, 3 µM was 79% in [10] and 64% in data set [11].
